The nature of data set [1]: Free plasma concentration in rat at 3 mg/kg, po after 2 hrs by ex vivo equilibrium dialysis. Format: ADME, organism-based. The method in brief:
(§1)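 Male Sprague–Dawley rats were dosed orally at 1–100 mg/kg, and total plasma concentration was measured at 1 and 2 h. This was multiplied by fraction unbound from ex vivo equilibrium dialysis; mean ± SEM, n = 3 animals.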
A general note: In equilibrium dialysis free small molecules cross a membrane that holds back macromolecules.

Data set [2] in a line: Free plasma concentration in rat at 30 mg/kg, po after 2 hrs by ex vivo equilibrium dialysis. Format: ADME, organism-based. The method in brief: as §1
A short description of data set [3]: Inhibition of BzATP-induced current in rat primary microglia cells measured after repeated BzATP treatment at -60 mV at 30 nM by whole cell patch clamp assay relative to control. Format: functional. Summed up:
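Rat primary microglia were whole-cell patch-clamped at −60 mV (external pH 7.4 with 1.8 mM CaCl2; CsCl/EGTA internal pH 7.2). Currents came from 10 s applications of 300 μM BzATP, applied repeatedly. Compound was applied by gravity via capillary for 60 s, and inhibition was taken relative to the control response.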

The next data set deals with THP-1. As to the kind of experiment: Antiinflammatory activity against human THP-1 cells assessed as reduction in LPS and BzATP-induced IL-1beta release measured after 50 mins by microplate reader. Particulars: THP-1, 50 min. Type of data set: functional, cell-based. The method in brief:
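THP-1 cells were differentiated with IFN-γ 10 ng/mL for 48 h and primed with LPS (100 ng/mL final) for 3.5 h at 10k cells/well. Compound was added for 20 min, then BzATP (1 mM final) for 30 min at 37 °C. Supernatant IL-1β was read by human AlphaLISA.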

A further data set concerns Mus musculus. As to the kind of experiment: Toxicity in C57BL/6NCrl mouse assessed as histological changes up to 100 mg/kg, po bid by 14 days exploratory toxicology study. Format: organism-based. Particulars: in vivo, 336 h, time 14 day. Summed up: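 Exploratory 14-day repeat oral toxicity study in mice with dosing twice daily (bid) up to 100 mg/kg. Endpoints were macroscopic pathology, histology and hematology.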

The next data set can be described thus: in vitro. Conditions: rat, liver microsomes. Background: Liver microsomes are a subcellular fraction often used to study metabolism.
Another data set concerns the target T1, P2X purinoceptor 7 (Mus musculus, UniProt Q9Z1M0).
T1 sequence (Q9Z1M0 whole entry): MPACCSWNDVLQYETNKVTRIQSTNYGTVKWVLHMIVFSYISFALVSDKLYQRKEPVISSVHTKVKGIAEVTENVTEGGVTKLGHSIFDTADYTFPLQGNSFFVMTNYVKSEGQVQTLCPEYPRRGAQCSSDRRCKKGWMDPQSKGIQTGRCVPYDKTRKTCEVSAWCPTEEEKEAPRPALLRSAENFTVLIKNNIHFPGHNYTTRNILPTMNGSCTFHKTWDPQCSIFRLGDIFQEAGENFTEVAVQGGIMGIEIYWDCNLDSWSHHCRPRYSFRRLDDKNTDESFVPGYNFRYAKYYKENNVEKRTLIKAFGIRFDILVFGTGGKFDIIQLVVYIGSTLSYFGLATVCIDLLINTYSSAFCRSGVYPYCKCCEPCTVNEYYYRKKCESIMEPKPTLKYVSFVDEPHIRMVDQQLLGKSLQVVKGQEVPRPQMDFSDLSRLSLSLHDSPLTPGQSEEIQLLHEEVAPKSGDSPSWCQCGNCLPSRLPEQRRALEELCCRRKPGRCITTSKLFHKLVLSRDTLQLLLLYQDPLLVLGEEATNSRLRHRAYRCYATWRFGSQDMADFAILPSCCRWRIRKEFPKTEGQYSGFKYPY
As to the kind of experiment: Antagonist activity at mouse P2X7 receptor expressed in HEK293 cells assessed as inhibition of BzATP-induced calcium-flux measured after 60 mins by FLIPR analysis. Format: cell-based. The method in brief:
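Stable rat or mouse P2X7 HEK293 cells in HBSS/20 mM HEPES/2.5 mM probenecid/0.05% BSA, pH 7.4, were loaded with Fluo-4 NW (37 °C 30 min, RT 30 min). After 30 min at RT, calcium fluorescence was read by FLIPR; n ≥ 3.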

Data set [4] is described as follows: Efflux ratio of permeability across basolateral to apical side over apical to basolateral side in MDCK2-MDR1 cells. Type of data set: ADME, cell-based, Canis lupus familiaris. Particulars: dog, MDCK-MDR1. The method in brief: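 MDR1-MDCK monolayers; permeability measured in both A-to-B and B-to-A directions, in triplicate. Efflux ratio taken as B:A over A:B permeation.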

pIC50: −log10 of the molar value.

Take `O=C(NC[C@H](c1ccc(Cl)cc1)N1CCOCC1)c1sc(-c2ncccn2)nc1C(F)(F)F`: the “Cp(f)” value in data set [1] is recorded as 91.4 nM; in data set [2], 556 nM. Further, 0.03 µM produced 67% inhibition in data set [3]. Also, the results for the pIC50 in the data set on THP-1 and on P2X purinoceptor 7 were 7.42 and 7.66, respectively. Further, in the data set on Mus musculus, the Activity entry is “Non-Toxic”. In “in vitro”, the CLint scaled (commonly a measure of how fast metabolising enzymes remove a compound, apart from limits set by blood flow) at 1 h, 1 µM is 85 mL/min/kg. Moreover, the efflux ratio (commonly the permeability from basolateral to apical divided by that in the opposite direction, in the common usage) in data set [4] worked out at 0.81.

The values above are taken from ChEMBL document CHEMBL5055621, “Synthesis and Characterization of the Novel Rodent-Active and CNS-Penetrant P2X7 Receptor Antagonist Lu AF27139” (J Med Chem, 2021).
